This series in a line: Toxicity liver stage against HepG2, at 10uM. It is filed as cell-based. The arrangement: test concentration 10 uM, cell line HepG2-A16-CD81EGFP. Particulars: human, HepG2-A16-CD81EGFP cells; read-out: INHIBITION
The method, boiled down: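 Uninfected HepG2-A16-CD81EGFP cells, 3 × 10^3 per well, 1536-well, plated on prespotted compound at 10 μM final, parasite-free screening media added to match infected plates; puromycin 10 μM positive, DMSO 0.5% negative; run in parallel with 48 h PbLuc assay at 37 °C, 5% CO2; viability by CellTiter-Glo luminescence, normalized to controls.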
For the compound `CC(c1ccc(F)cc1)N1CCN(Cc2ccc(C#N)cc2)CC1` (configuration not stated), the cytotoxicity at 10 µM is -6.17%.

Take `O=C(NC[C@H]1OC[C@@H](NCc2ccc(F)cc2)[C@@H]1O)c1ccncc1`: the cytotoxicity at 10 µM worked out at 7.2%.

With `CNC(=O)CN1C(=O)CN(C(=O)COC)CCC(OC)c2ccccc21` (configuration not stated), the cytotoxicity at 10 µM was -8.12%.

In the case of `Cc1nc2ccn(C(C)C)c(=O)c2cc1C(=O)O`, the cytotoxicity at 10 µM is -43.6%.

`O=C(CCn1ccc2cc(Br)ccc21)NC[C@@H]1CCCN2CCCC[C@H]12`: the cytotoxicity at 10 µM was 8.35%.

Consider `CN1C(=O)C2(CC(=O)Nc3[nH]ncc32)c2ccc(F)cc21` (configuration not stated), for which the cytotoxicity at 10 µM is -1.52%.

Take `O=c1c(NCc2ccco2)c(NCC(O)CN2CCOCC2)c1=O` (configuration not stated): the cytotoxicity at 10 µM was -55.8%.

For the compound `COC[C@]12COC[C@H]1CN(C(=O)C1CC(F)(F)C1)C2`, the cytotoxicity at 10 µM is 5.83%.

With `CCC1=N[C@@]2(CC[C@@H]3CN(C(=O)NCC(C)C)C[C@@H]32)C(=O)N1CCOC`, the cytotoxicity at 10 µM amounted to 10.3%.

`Cc1ccc(C)c(NC(=O)Cn2cc(I)cn2)c1`: the cytotoxicity at 10 µM was determined as 7.72%.

`CC(=O)c1c(C)nn(S(=O)(=O)c2ccccc2)c1C`: the cytotoxicity at 10 µM is -0.305%.

For the compound `CCc1ccccc1N1CC(c2nnc(N)s2)CC1=O` (configuration not stated), the cytotoxicity at 10 µM amounted to 0.502%.

`COCCNCc1cc2c(C)cc(C)cc2n2c(=O)n(C)nc12`: the cytotoxicity at 10 µM was -10.3%.

For `CC(=O)N1CCN(C)CC(COCc2ccccc2)C1` (configuration not stated), the cytotoxicity at 10 µM was -4.79%.

For `CC(=O)N1CC2(CCCN(Cc3ccc(Cl)cc3)C2)Cc2ccccc21` (configuration not stated), the cytotoxicity at 10 µM is 10.6%.

For the compound `Fc1cccc2c1CCC2NCc1ccc(N2CCOCC2)cc1` (configuration not stated), the cytotoxicity at 10 µM was -14.7%.

For the compound `Cc1cc(N2CCC(NS(C)(=O)=O)CC2)nc(C(C)C)n1`, the cytotoxicity at 10 µM was -3.36%.

Turning to `CCN(Cc1cccc(Cl)c1)Cc1ncc(C(C)(C)C)o1`, the cytotoxicity at 10 µM stood at 11.2%.

As for `Cc1ccc(CCCC(=O)N2CC(=O)Nc3cccnc32)s1`, the cytotoxicity at 10 µM is -36.6%.

As for `Cc1cc(NC(N)=O)ccc1OCC(F)(F)F`, the cytotoxicity at 10 µM was -0.883%.

For the compound `Cc1cnn(C2CN(CCCOc3ccc(C#N)cc3)C2)c1`, the cytotoxicity at 10 µM was 4.09%.

`Cc1c(COC(C)C)cccc1NC(=O)N1CCCC(CO)C1` (configuration not stated): the cytotoxicity at 10 µM was -5.44%.

For the compound `Cc1ccc2ncn(CC(O)CN3CCC(C)CC3)c(=O)c2c1` (configuration not stated), the cytotoxicity at 10 µM is -0.539%.

Turning to `O=C(c1sccc1C1CC1)N1CCN(c2ncccn2)CC1`, the cytotoxicity at 10 µM is -6.87%.

As to `O=C(c1ccc(-n2cccn2)c(F)c1)N1CCCN2CCCC2C1` (configuration not stated), the cytotoxicity at 10 µM was -3.9%.

Turning to `Cc1ccc(CNC(=O)N2CCOCC2C2CC2)cc1F` (configuration not stated), the cytotoxicity at 10 µM was 10.4%.

Regarding `Cc1cc(NC2CCc3nc(C(C)C)nn3C2)n2ncnc2n1` (configuration not stated), the cytotoxicity at 10 µM is 13.4%.

In the case of `O=C(Cc1ccc2c(c1)OCO2)N1CCN(c2ccncc2)CC1`, the cytotoxicity at 10 µM is -22.9%.

For `Cc1cnn(CC2CCCN2C(=O)Cc2ccc3c(c2)CCO3)c1` (configuration not stated), the cytotoxicity at 10 µM was -144%.

As for `CCn1cnnc1C1CCN(C(=O)c2ccc(OC(C)C)nc2)CC1`, the cytotoxicity at 10 µM worked out at 1.14%.

For `CCN(CC(=O)Nc1c(C)n[nH]c1C)CC(O)c1ccc(C)cc1` (configuration not stated), the cytotoxicity at 10 µM was -2.86%.

For the compound `Cc1n[nH]c(C2CN(CCCOc3ccc(F)cc3)CCO2)n1` (configuration not stated), the cytotoxicity at 10 µM is -5.76%.

For the compound `CN(Cc1ccccc1NCc1ncc[nH]1)C(=O)c1cccs1`, the cytotoxicity at 10 µM is -3.21%.

For the compound `CC(C)(C)OCCN(Cc1cccc(O)c1)C1CCC(O)CC1` (configuration not stated), the cytotoxicity at 10 µM came to 8.22%.

`CN(CC(O)C1CC1)C(=O)c1ccc(-c2nc(C3CC3)no2)cc1` (configuration not stated): the cytotoxicity at 10 µM is -3.45%.

Regarding `COc1cccc(S(=O)(=O)CCNCCn2cccn2)c1`, the cytotoxicity at 10 µM is -4.96%.

Take `CCn1ccnc1S(=O)(=O)Cc1ccc(C(N)=O)cc1`: the cytotoxicity at 10 µM is -3.8%.

Take `O=C(CCN1CCOCC1)Nc1cccc(CNCc2cccs2)c1`: the cytotoxicity at 10 µM was found to be 5.04%.

Regarding `COc1ccc(CNC(=O)c2ccc(Br)cn2)cc1`, the cytotoxicity at 10 µM was -18%.

`CC(=O)NCCC(=O)Nc1sccc1C(=O)C(C)(C)C`: the cytotoxicity at 10 µM was -46.3%.

As to `CN(C)c1ncc(CNC(=O)Nc2ccccc2F)n1C`, the cytotoxicity at 10 µM is -46.9%.

In the case of `CC(C1CC1)N(C)C(=O)CCn1cccn1` (configuration not stated), the cytotoxicity at 10 µM was -2.37%.

As for `CN(C)c1ccc(CCCNC(=O)Nc2ccc(C#N)cc2)cc1`, the cytotoxicity at 10 µM is -1.14%.

As for `CN(C)CCOCc1cncc2c1CCN(C(=O)c1cscn1)C2`, the cytotoxicity at 10 µM was -102%.

In the case of `CC(C)n1c2ccccc2c2c1cc(C(=O)N(C)C)n2S(C)(=O)=O`, the cytotoxicity at 10 µM was -90.8%.

Turning to `Cc1ccccc1N1CCCN(C(=O)CCc2nncn2C)CC1`, the cytotoxicity at 10 µM is 3.82%.

As for `CC(C)C1CN(Cc2nccn2C)CCC(=O)N1CC1CC1` (configuration not stated), the cytotoxicity at 10 µM is -13.7%.

On to `CC(C)(C(=O)NCC1CCN(Cc2ccccn2)C1)c1ccccc1` (configuration not stated), for which the cytotoxicity at 10 µM is -3.09%.

`Cc1cc(C)n(CC(C)Nc2nc(-c3ccncc3)nc3c2CNC3)n1` (configuration not stated): the cytotoxicity at 10 µM is -1.75%.

As to `Cc1ccc(CN(Cc2ccccn2)C(=O)CCC2CCCN(C)C2)s1` (configuration not stated), the cytotoxicity at 10 µM was determined as 18.3%.

On to `c1cnn(CC2CCN(c3nc(C4CC4)nc4c3CCNCC4)CC2)c1`, for which the cytotoxicity at 10 µM was -2.84%.

Consider `CCN(CC)c1ncccc1CNCc1ccc(Cl)s1`, for which the cytotoxicity at 10 µM was found to be 10.6%.

Take `Cc1nn(C2CCCC2)c2nc(C(C)(C)CN3CCN(C)CC3)[nH]c12`: the cytotoxicity at 10 µM is -6.61%.

On to `N#CC1CCCN(S(=O)(=O)c2ccc(C(=O)NCC(F)F)cc2)C1` (configuration not stated), for which the cytotoxicity at 10 µM was found to be 6.74%.

Consider `CCN(CCOC)C(=O)CCc1scnc1C`, for which the cytotoxicity at 10 µM was -15.8%.

With `Cc1cccnc1N1CCN(C(=O)CCc2ccccn2)CC1`, the cytotoxicity at 10 µM is -12.1%.

Regarding `Cc1ccc([C@@H]2CN(C(=O)CCc3ccco3)C[C@H]2N(C)C)cc1`, the cytotoxicity at 10 µM worked out at 3.13%.

As to `CN(CCCc1cnn(C)c1)Cc1cc2n(n1)CCCNC2`, the cytotoxicity at 10 µM turned out to be 6.49%.

For the compound `Cc1[nH]c2c(F)cccc2c1CC(=O)N1CCC(NS(C)(=O)=O)CC1`, the cytotoxicity at 10 µM is 7.58%.

Take `CCc1nc(N2CCCC(CCCOC)C2)c2cnn(C)c2n1` (configuration not stated): the cytotoxicity at 10 µM worked out at 6.46%.

Turning to `CN1CCC(Cc2noc(CC3CC3)n2)CC1`, the cytotoxicity at 10 µM is -9.96%.

Regarding `CSc1ccc(CNC(=O)C2CC(=O)N(C(C)(C)C)C2)cc1` (configuration not stated), the cytotoxicity at 10 µM stood at 4.69%.

Consider `COc1ccnc(N2CCC3(CCCN(C(C)C)C3=O)C2)n1` (configuration not stated), for which the cytotoxicity at 10 µM is -8.7%.

`C=C(C)COc1ccccc1CN1CCCC(C(=O)NCCCO)C1` (configuration not stated): the cytotoxicity at 10 µM is 7.36%.

Take `Cc1ccc(F)cc1-n1c(CN(C)S(C)(=O)=O)n[nH]c1=O`: the cytotoxicity at 10 µM is 2.19%.

With `Fc1ccccc1CN1CCCC(NC2CCOCC2)C1` (configuration not stated), the cytotoxicity at 10 µM was determined as 6.56%.

Take `CC(C)Cc1cc(-c2cc(-c3ccc[nH]3)nc(N)c2C#N)n[nH]1`: the cytotoxicity at 10 µM was determined as 14.3%.

Regarding `CC1CN(S(=O)(=O)c2ccc(C(=O)NCC(F)F)cc2)CCCO1` (configuration not stated), the cytotoxicity at 10 µM worked out at 4.05%.

For the compound `COc1cc(C)cc(C(C(=O)O)N(C)Cc2cnn(C)c2)c1OC` (configuration not stated), the cytotoxicity at 10 µM stood at 7.87%.

Take `COc1cccc(C(=O)Nc2ccc(OC3CCN(C)CC3)cc2)c1`: the cytotoxicity at 10 µM is -6.88%.

As for `CCSc1nsc(NC(=O)COc2ccc3c(c2)OCO3)n1`, the cytotoxicity at 10 µM is 2.03%.

As for `CC(=O)NCCOc1cccc(Br)c1`, the cytotoxicity at 10 µM is -3.06%.

Take `COCCN1CCN(C(C(=O)O)c2ccc(SC)cc2)CC1` (configuration not stated): the cytotoxicity at 10 µM turned out to be 1.75%.

In the case of `COc1ccc(F)c(-c2cc(O)nc(N)n2)c1`, the cytotoxicity at 10 µM was 2.05%.

Regarding `CN(C)CC1(O)CCN(S(=O)(=O)c2ccc(F)c(F)c2)C1` (configuration not stated), the cytotoxicity at 10 µM was -0.954%.

Consider `Fc1ccc(-c2nc(CNC3CCc4ncnn4C3)cs2)cc1` (configuration not stated), for which the cytotoxicity at 10 µM was -4.92%.

For the compound `Cc1cc(NC(=O)NCC(O)c2ccc(F)cc2)n(C)n1` (configuration not stated), the cytotoxicity at 10 µM was -2.69%.

As for `CC(Cn1ccnc1)NC(=O)N1CCN(Cc2cccs2)CC1` (configuration not stated), the cytotoxicity at 10 µM was -5.36%.

As for `CCN(Cc1cccc(C)c1)Cc1nc2c(cnn2C)c(=O)[nH]1`, the cytotoxicity at 10 µM was -21.6%.

On to `Cc1nc2n(n1)CC(NCc1cc(Cl)c3c(c1)OCCCO3)CC2` (configuration not stated), for which the cytotoxicity at 10 µM is -4.15%.

Consider `COc1cc(CNCc2ccc(C(C)O)cc2)cc2c1OCO2` (configuration not stated), for which the cytotoxicity at 10 µM was -9.78%.

With `COc1cccc(-n2nnc(C(=O)N3CCNC(=O)C3)c2C)c1`, the cytotoxicity at 10 µM is -10.3%.

Take `CCn1ccnc1CNCC1CCCN1c1cccnn1` (configuration not stated): the cytotoxicity at 10 µM is -1.28%.

Take `CCc1noc(C(C)N2CCOCC2)n1` (configuration not stated): the cytotoxicity at 10 µM is -6.5%.

As to `c1ccc2cc(OCCN3CCOC(Cn4cncn4)C3)ccc2c1` (configuration not stated), the cytotoxicity at 10 µM is 4.6%.

For `Cc1cn2c(n1)CCC(NC(=O)c1cc(C(C)C)no1)C2` (configuration not stated), the cytotoxicity at 10 µM is -2.12%.

With `CN(C)C(=O)N1CCC2(CC1)CNc1ccc(F)cc12`, the cytotoxicity at 10 µM came to 8.88%.

`Cc1nc2c(c(NC(C)C)n1)CCN(C(=O)c1ccno1)CC2`: the cytotoxicity at 10 µM was 7.77%.

Consider `Cc1ccc(CN2C[C@@H]3CCCO[C@@H]3[C@H](NC(=O)CC3CC3)C2)s1`, for which the cytotoxicity at 10 µM came out at 19.9%.

As for `CN(C)C1CCN(C(=O)c2cc3c(s2)CCN3C(=O)C2CC2)CC1`, the cytotoxicity at 10 µM stood at 9.61%.

For the compound `CN1[C@H](CN2CCCC2)C[C@@H]2CN(C(=O)Cc3cccs3)CC[C@@H]21`, the cytotoxicity at 10 µM worked out at 4.99%.

With `CNC(=O)c1cnc2n1CCN(Cc1cccnc1)C2`, the cytotoxicity at 10 µM worked out at 8.88%.

For `CC(=O)N1CCO[C@@H]2CN(S(=O)(=O)c3cccnc3)C[C@@H]2C1`, the cytotoxicity at 10 µM worked out at 3.02%.

As for `O=C(NCC1Cn2nnc(-c3ccncc3)c2CO1)c1ccsc1` (configuration not stated), the cytotoxicity at 10 µM came out at 11.1%.

`Cc1noc(C)c1CN1CCO[C@H]2CN(Cc3ccc(F)cc3)C[C@H]21`: the cytotoxicity at 10 µM is 1.96%.

On to `CN1C(=O)C2(CCNCC2)c2cc(F)ccc21`, for which the cytotoxicity at 10 µM is -115%.

`CN1[C@@H]2CC[C@H]1CN(c1cc(Sc3cccs3)nc(N)n1)CC2`: the cytotoxicity at 10 µM is -8.02%.

These data come from ChEMBL document CHEMBL4513216, “Probing the Open Global Health Chemical Diversity Library for Multistage-Active Starting Points for Next-Generation Antimalarials” (ACS Infect Dis, 2020).
